In PMC9292215 (Clinical Pharmacology and Therapeutics, 2021):
Marks after values point to notes of the source that are not given here.

Assays:
[1] = Phase I SAD/FI/MAD study: adverse events; type: in vivo, human
anandamide (AEA) = assay: Plasma anandamide; type: in vivo, human; details: for AEA AUC0–24: Day 1; for AEA AUC0–τ: Day 10
Procedure, shortened: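 In a double-blind, placebo-controlled multiple-dose part, healthy adult men and women in groups of eight (six active, two placebo) took oral test compound once daily for 10 days. They fasted at least 8 h before and 1 h after dosing. Plasma anandamide AUCs were taken on Days 1 and 10, with a Day 10/Day 1 ratio. Data are mean (CV%); tmax is median (range).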

FAAH = molecular target: T1, FAAH (Homo sapiens, UniProt O00519); assay: Leukocyte FAAH activity in participants; type: in vivo
T1 sequence (O00519 1-579): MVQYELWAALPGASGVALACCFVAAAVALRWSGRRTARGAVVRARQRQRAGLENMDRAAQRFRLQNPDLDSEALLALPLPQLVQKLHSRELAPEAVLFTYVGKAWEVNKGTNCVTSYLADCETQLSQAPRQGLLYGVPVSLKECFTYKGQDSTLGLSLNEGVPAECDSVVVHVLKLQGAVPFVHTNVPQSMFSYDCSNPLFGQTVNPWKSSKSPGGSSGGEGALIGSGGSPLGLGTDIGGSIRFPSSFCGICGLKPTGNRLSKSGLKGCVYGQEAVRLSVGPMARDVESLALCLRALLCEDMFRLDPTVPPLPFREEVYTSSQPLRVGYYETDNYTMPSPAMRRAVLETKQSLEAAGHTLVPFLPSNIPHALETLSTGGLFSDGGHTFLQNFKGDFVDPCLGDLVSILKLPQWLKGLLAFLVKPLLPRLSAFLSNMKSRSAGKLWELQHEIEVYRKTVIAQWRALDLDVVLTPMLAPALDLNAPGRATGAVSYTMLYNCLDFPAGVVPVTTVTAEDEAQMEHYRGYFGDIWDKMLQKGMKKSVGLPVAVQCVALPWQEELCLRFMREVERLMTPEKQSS
Procedure, shortened: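 Healthy men and women aged 18–55 years (BMI 19–30 kg/m²) took single oral capsule doses of test compound (0.25–100 mg) or matching placebo in a double-blind design. They fasted at least 8 h before and 1 h after dosing. Leukocyte FAAH activity was followed after dosing and expressed as percent inhibition, judged by visual inspection. Values are means of six participants per group.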

[2] = MAD 50 mg, moderate, serious, participant with fatal outcome

CN(C(=O)n1cnc(-c2ccc[n+]([O-])c2)c1)C1CCCCC1 [BIA 10-2474, 3-(1-(cyclohexyl(methyl)carbamoyl)-1H-imidazol-4-yl)pyridine 1-oxide]
Any AE, n (%) ([1]; 2.5 mg once daily 10 days, N = 6): 1 (16.7%)
Any AE, n (%) ([1]; 5 mg once daily 10 days, N = 6): 1 (16.7%)
Any AE, n (%) ([1]; 10 mg once daily 10 days, N = 6): 3 (50%)
duration of blurred vision ([1]; 10 mg/day, mild): < 2.5 h
participants with blurred vision ([1]; 10 mg/day, two participants): 2.3%
Any AE, n (%) ([1]; 20 mg once daily 10 days, N = 6): 4 (66.7%)
Abdominal pain, No. events ([1]; MAD 50 mg): 1
Asthenia, No. events ([1]; MAD 50 mg): 1
Blurred vision, No. events ([1]; MAD 50 mg): 1
Diarrhea, No. events ([1]; MAD 50 mg): 2
Dizziness, No. events ([1]; MAD 50 mg): 2
Nausea, No. events ([1]; MAD 50 mg): 1
Headache, No. events ([1]; MAD 50 mg, 3 moderate): 2 + 3^#
Hot Flush, No. events ([1]; MAD 50 mg, moderate): 1^#
Soft feces, No. events ([1]; MAD 50 mg, moderate): 1^#
Diplopia, No. events ([1]; MAD 50 mg, moderate, serious): 1^#§
Transient global amnesia, No. events ([1]; MAD 50 mg, moderate, serious): 1^#§
Dysarthria, No. events [1, 2]: 1^#§&
Feeling drunk, No. events [1, 2]: 1^#§&
Vitreous floaters, No. events ([1]; MAD 50 mg, serious): 1^§*
Hemiparesis, No. events ([1]; MAD 50 mg, severe, serious): 1^£§
Nervous system disorder, No. events ([1]; MAD 50 mg, severe, serious, hospitalization): 1^£§H
participants reporting treatment-emergent adverse effects ([1]; any dose of BIA 10-2474, 15 participants): 17.9%
participants with CNS (serious) adverse events ([1]; repeated 50 mg (up to day 5), one with fatal outcome): five of six
participants with headache ([1]; single 40 mg, 10 and 20 mg/day for 10 days, three participants): 3.6%
Any AE, n (%) ([1]; single dose 0.25 mg, N = 6): 0
Any AE, n (%) ([1]; single dose 1.25 mg, N = 6): 0
Any AE, n (%) ([1]; single dose 2.5 mg, N = 6): 1 (16.7%)
Any AE, n (%) ([1]; single dose 5 mg, N = 6): 0
Any AE, n (%) ([1]; single dose 10 mg, N = 6): 1 (16.7%)
Any AE, n (%) ([1]; single dose 20 mg, N = 6): 0
Any AE, n (%) ([1]; single dose 40 mg (SAD and FI combined), N = 18): 5 (27.8%)
Any AE, n (%) ([1]; single dose 100 mg, N = 6): 1 (16.7%)
tolerability ([1]; up to 100 mg single dose and up to 20 mg once daily for 10 days): well tolerated
AEA Ratio (AUCD10/D1) (anandamide (AEA); 2.5 mg once daily): 1.27
AEA AUC0–24 (anandamide (AEA); 2.5 mg once daily): 42.8 (17.1) ng⋅hour/mL
AEA AUC0–τ (anandamide (AEA); 2.5 mg once daily): 54.2 (9.41) ng⋅hour/mL
AEA Ratio (AUCD10/D1) (anandamide (AEA); 5 mg once daily): 1.25
AEA AUC0–24 (anandamide (AEA); 5 mg once daily): 44.9 (23.4) ng⋅hour/mL
AEA AUC0–τ (anandamide (AEA); 5 mg once daily): 56.3 (17.7) ng⋅hour/mL
AEA Ratio (AUCD10/D1) (anandamide (AEA); 10 mg once daily): 1.16
AEA AUC0–24 (anandamide (AEA); 10 mg once daily): 52.2 (19.3) ng⋅hour/mL
AEA AUC0–τ (anandamide (AEA); 10 mg once daily): 60.8 (17.9) ng⋅hour/mL
AEA Ratio (AUCD10/D1) (anandamide (AEA); 20 mg once daily): 1.22
AEA AUC0–24 (anandamide (AEA); 20 mg once daily): 51.2 (19.6) ng⋅hour/mL
AEA AUC0–τ (anandamide (AEA); 20 mg once daily): 62.8 (21.7) ng⋅hour/mL
BIA 10-2474 plasma exposure giving relevant AEA increases (anandamide (AEA); achieved with 10 mg/day): around 1,500 ng⋅h/mL
AEA AUC0–t (anandamide (AEA); single dose 0.25 mg): 27.5 (34.1) ng⋅hour/mL
AEA AUC0–t (anandamide (AEA); single dose 1.25 mg): 68.0 (13.1) ng⋅hour/mL
AEA AUC0–t (anandamide (AEA); single dose 2.5 mg): 101 (17.2) ng⋅hour/mL
AEA AUC0–t (anandamide (AEA); single dose 5 mg): 109 (11.2) ng⋅hour/mL
AEA AUC0–t (anandamide (AEA); single dose 10 mg): 137 (8.92) ng⋅hour/mL
AEA AUC0–t (anandamide (AEA); single dose 20 mg): 149 (6.20) ng⋅hour/mL
AEA AUC0–t (anandamide (AEA); single dose 40 mg): 160 (26.42) ng⋅hour/mL
AEA AUC0–t (anandamide (AEA); single dose 100 mg): 188 (22.4) ng⋅hour/mL
increase in plasma AEA AUC compared with placebo (anandamide (AEA); single dose 100 mg): 12.5 fold
return of AEA to baseline (anandamide (AEA); single doses): > 72 hours post dose
apparent maximum FAAH inhibition (FAAH; 5 mg and above, visual inspection): > 97%
duration of FAAH inhibition by more than 90% (FAAH; doses above 2.5 mg): at least 72 hours
FAAH activity inhibited (FAAH; doses above 2.5 mg, for at least 72 hours): more than 90%
FAAH inhibition (FAAH; single dose 0.25 mg, visual inspection): more than 50%
